In the EternaBench riboswitch data:

Test system: MS2 coat protein
Assay: apparent Kd, MS2 coat protein; higher = weaker binding; RNA-MaP array; FMN 200 µM where present
Method in brief: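 The apparent Kd is reported as the median of filtered per-cluster binding-curve fits. To get these curves, designs transcribed by stalled E. coli RNA polymerase on Illumina sequencing-chip clusters were titrated with SNAP-549-labelled MS2 coat protein from 0.7 or 1.5 nM, doubling to 3 µM. Titrations were run without and then with constant ligand in 100 mM Tris-HCl pH 7.5, 80 mM KCl, 4 mM MgCl2, BSA, DTT, yeast tRNA and Tween-20, and green signal was normalised to red-channel RNA signal and control-cluster median Fmax.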

[1] = designed as: OFF switch for flavin mononucleotide, no ligand
[2] = ligand present: flavin mononucleotide, designed as: OFF switch for flavin mononucleotide
[3] = designed as: ON switch for flavin mononucleotide, no ligand
[4] = ligand present: flavin mononucleotide, designed as: ON switch for flavin mononucleotide

Sequence	apparent Kd [1] [nM]	apparent Kd [2] [nM]	apparent Kd [3] [nM]	apparent Kd [4] [nM]
GCGUAUGAAAAUAUGUCUGAGGGCAGAAGGCACAUGAGGAUCACCCAUGUAACGAUCUCUUCAAGUGAGGAUAUGUGCUCAUUG	31.8	113		
UCUCGUGUUCAGAAGGGCAAUCAACGAACAUGAGGAUCACCCAUGUUCUGCAGGAUAUGAACGGGUGGGAGCCCUGCGAAGGGC			104	15
UUUUAGUCAGGAUAUACAUUUUUUUAAUUAUUUAUAAUAUUACAUGAGGAUCACCCAUGUAGAAGGGACAUUUU	28.6	26.2		
AGUGGACAUGAGGAUCACCCAUGUAUGCUGGCAUGAGGAUAUCCGAUUCGUUUCGACUAAGGAGAAGGCAUAGCCC			97.2	31.3
UUUUUCUCAGGAUAUACAUGAGGAUCACCCAUGUAUAUUGAAGAUAAUACAUGGGAAUGUAGAAGGGAGCUCAU	109	115		
AAUUGACACGUAGGAUAUCGAUCUAAAUUAACUCGAGAAGGACGUACAUGAGGAUCACCCAUGUUUAAUGGAGUAGAUAUGUUG	121	398		
GCUGAUGCAGGAUAUAUAUGAAGCGUUCGAAUAGAAUGCGAACAUGAGGAUCACCCAUGUAGAAGGGCAUUGGC	14.6	20.1		
UAUAUAUAGUAAGGAUAUGUAAUUUUUUUAUAAACAGAAGGUACUGACAUGAGGAUCACCCAUGUUUUAGUGUGGGCAUGUAGA	107	169		
UUACCUCAUGAGAAGGACAUGAGGAUCACCCAUGUAGGAUAUCGUGGAAGACUGGUAUUGAAUCUUCGGAUUCAAUACCUGUCU			317	15.7
UUGGACGUCGUAGGAUAUGUAGGAUAUUCCUACAUGAGGAUCACCCAUGUUGAUAUGGAAGAAGGACAGAAGGACGAUGUCCAU			31.8	4.64
GAGAAGUCAGGAUAUGCUGCUCGUCACUUGCGUGAUGAGUAGCAGAAGGGACAUGAGGAUCACCCAUGUAAAGG	136	315		
GUUUUACAUGAGGAUCACCCAUGUGAGGAUAUAUUGUUAUUUUUGAUAUUUUUUGGUGGUAGAAGGCGCGUGAU	36.4	32.7		
AACAGCUCGUCAGGAUAUAUUUUCAUUAUAUGUAUUUAUGUACAUGAGGAUCACCCAUGUUGUUUGUAGAAGGGACGAGCUGAA	13.6	11.4		
AUCAGCUCGUCAGGAUAUACGUCACUGCGUCAGCAGUGUGGUACGAUCACAUGAGGAUCACCCAUGUAGAAGGGACGAGCUGAU	12.7	215		
UUAACAUGAGGAUCACCCAUGUAUAGAUUGUUUAUUAGAAGUGAGGAUAUAUAUAAAAUUAGGUAGUAGAAGGCACUGGGUUUU			30.5	31.9
GCUAGUAUUGCAGGAUAUUGUGUUUAAGGAUGGCAAGAAGGGCAUUACAUGAGGAUCACCCAUGUUUUCCGUAGUCAUACUAGC	7.34	7.28		
GACACUAUGUUUGUCAGAUAGAGAGAGGAUAUGGGUCAUGAGACAUGAGGAUCACCCAUGUAUAAUCAGAAGGCUCGAGUACGA			19.1	13.7
GGUACUCAAAGAGUACCAAUACGAACAUGAGGAUCACCCAUGUAGGAUAUGCUACUCAAAGAGUAGCAGAAGGAUAUGUGCUUA	16.9	15.3		
GGAUGGUAGGGAGGAUAUGACAUGAGGAUCACCCAUGUGAAACGUCCUAGGUCAGAAGGCCCAUAAGUCAAAACCCAAAAUGUG	16.7	153		
GCAAAGCCUGACAUGAGGAUCACCCAUGUUAGAUUGUUAUGUCAGGAUAUUGUCUAGCAACUAGACAAGAAGGGAUGCUUUGCC			603	50.9
GGUACCAUCACAGGAUAUGCUUUCCUUUGGGAAGCAGAAGGGUGUAACAUGAGGAUCACCCAUGUGGUGCCCGGGCGUGAGCCC			120	15.9
GUAUCCGCUGAGGAUAUAAACUCCCUUGAGGGUUUAGAAGGCAGCACAUGAGGAUCACCCAUGUGGUAAGUUUG	17.1	29.2		
GGGUACAUCGGAGGAUAUCAUGUAAAUACAUGAGGAUCACCCAUGUCGAUGGAGACAUCGGAGCUUGAGAAGGCCGAUGUACCG			36.2	6.49
GUGGUCAGACAUGAGGAUCACCCAUGUGGAAUAAAUAACAACUAGGAUAUGUAAUAUAGGAUAUAACAGAAGGAGUGAUUGGUG			168	138
UGAAGUGGCGACAUGAGGAUCACCCAUGUAUGGUAUUCAACCAGAAGGCAUGUUGAGGAAUUACAUGAGGAUAUGGGAGAUCUA			314	121
CCGGAAAUAGAGGAUAUAGUACUGGAUACAGUACUAGAAGGCUAUACAUGAGGAUCACCCAUGUGUCCUACCGG	16	32.4		
CAUACCUGUGAAGGAUAUACGUUGUUAGCUACCGUAGAAGGUCACAUGAGGAUCACCCAUGUCAAGGCAAGAACAUGAUCCGAA	304	566		
AGAUUUAAUGAGGAUAUCGUAUUGGAUAUAGUGCGAGAAGGCAUUACAUGAGGAUCACCCAUGUUUUGUUGGGA	31.8	74.1		

Sequence	apparent Kd [1] [nM]	apparent Kd [2] [nM]	apparent Kd [3] [nM]	apparent Kd [4] [nM]
CGCUAAGAUGGGUCUAAUGGACCACAGGAUAUGCUUGUACAUGAGGAUCACCCAUGUAAUAUUGUGCAGAAGGGUGGAUUCGCG			66.5	10.8
AUAUCUUGUCAAGGAUAUGUUGUAUUGAUCUGAAAACAUGAGGAUCACCCAUGUAUACGGUGGGAACAGAAGGUGAAUGUAGAA	532	674		
UGAUUACGAGGAUAUACAUGAGGAUCACCCAUGUAGUCAGGGCCCAUACUCCGAGCAUGUAGAAGGCGUUGUCU	32.7	48.8		
CGAUGACACAGUCAUCCAAUACGAACAUGAGGAUCACCCAUGUAGGAUAUGCUACUCAAAGAGUAGCAGAAGGACAUGUGCCUU	38.4	159		
GAUUUUUCUGAGGAUAUUGCAUCACCCGAUCUAUAAGAAGGCAGAACAUGAGGAUCACCCAUGUGGGUUUCUAG	22.1	45.6		
GGAGAUUACUCAGGAUAUCGCUAGACCGACAUGAGGAUCACCCAUGUGGGUGACGCGGUGGGCUACGAGAAGGGAGAAGUGCCC	11.5	11.7		
GGUUGUUAUGACAGCGAGUGUUAGAGAAGGUACAUGAGGAUCACCCAUGUACGUGAUCUUGCGAGUAAGGAUAUCUGUUAUUCA	5.65	5.83		
GCCAAGCAAAAUAAAAUAAAUAAAACAUGAGGAUCACCCAUGUAGGAUAUGCUACACAAAGUGUAGCAGAAGGACAAGCUUGGC	14.6	19		
GCCAUCGCAUGAGGAUAUGCUCCGGUUUCCGGAGCAGAAGGUAUGUCAUAAGACAUGAGGAUCACCCAUGUAGGUAAGAUGGCA			221	31.3
GACUCGAAUGUAGGAUAUGCUGAGGAAUACUCAGCAGAAGGACAUGAGGAUCACCCAUGUAAAUGAGUGAAUAAUAAACGAGUC	1410	197		
GUGCGGUGAGGAUAUACGUAGGUGAAAAUCUGUGUGUUCCUACAUGAGGAUCACCCAUGUAGAAGGCAUGGCAC	148	45.3		
CAGUACUGAGGAUAUACAUGAGGAUCACCCAUGUGCCUAAGGUAGGAUACUACCAUUAGUAGAAGGCAGUACUG	13.8	29.6		
CAGUACUGAGGAUAUACAUGAGGAUCACCCAUGUGUCCCAGCUAGGAAACUAGCAAAAGUAGAAGGCAGUACUG	23.6	538		
UUCAUCGAUGAAGGAUAUCUAUGUCCAACAUGAGGAUCACCCAUGUUGAGGAUUACCUAUGUGUAGGAGAAGGUCAAUAUAACU			7.02	6.28
UCGUAUACACAAGGAUAUCAAUGAUUUGUGGAUCCUACAUGAGGAUCACCCAUGUUUUUAUAUUUUGAGAAGGUGUAGUGUCUU			417	608
UGAAAUCAUGUAGGAUAUGCAUGGCGAAGCUACGCAGAAGGACAUGAGGAUCACCCAUGUUAUAGCUACCCAGUUCGGUGGCAG	46.2	174		
CGAUAUACGAUGGACGGAAACGUACAUGAGGAUCACCCAUGUAGAAGGCGAUCCGCAACGCGGAUUGAGGAUAUAUACCACACA	23.8	23.3		
GUAGCUAUCGGAGGAUAUCCUUAGCGGAAACGCACAUGAGGAUCACCCAUGUAAAUAAAUAAUUGGGAGAAGGCCGAUAGCUAC			107	16.8
GUAGUCAGUAAUGAAAGCCCGGGCGCAGAAGGCCAGACACAUGAGGAUCACCCAUGUAUCCCUAUGGAGGAUAUGUGUCACGUG			113	30.5
CCAGCGUAUGUGAGGAUAUGCUGGUCCUUGGAUCAGCAGAAGGCACAUGAGGAUCACCCAUGUGAGAGCGUUGG	25.7	197		
GUGAAGUAAGGAUAUACAUGAGGAUCACCCAUGUGUGGGAAGGUGAUGGGAGUAGGUAGUAGAAGGUACGAGGA	130	76.6		
GUAAAUCAUGUAGGAUAUGCAUGGCGAAGCUACGCAGAAGGACAUGAGGAUCACCCAUGUUCUGGCUACCGGAUACGGUGGCAA	21.1	87.6		
UAAUAGUGAGGAUAUACAGAAUCUGGGUCCCGCGUGUUGAGACAUGAGGAUCACCCAUGUAGAAGGCACAAAAU	108	42.5		
GCCUAUGUGGAGGAUAUCGACUUCGAAAGAAGUCGAGAAGGCCACACAUGAGGAUCACCCAUGUGAUGCCAGGC	122	86		
AAGCGGGUCUUCAGGGUAAUGAACAUGAGGAUCACCCAUGUGCAGGAUAUGACGGAUCCGCACCGUCAGAAGGGCACUAAGUAC	24.6	69.9		
UGGUACUAGUGAGGAUAUGGGAAGAUACAUGAGGAUCACCCAUGUUUAAGAAUGCCGAGAGGCAACUAGAAGGCCCUAGUACCU			388	35.8
AAAGAACAUGAGGAUCACCCAUGUGAGGAUAUACGAGCGUGAGAAAGAUAAAACGAGCGUAGAAGGCACAAGAA	76.9	81.5		
